Screens (PubChem BioAssay)
APP 5'UTR act: activators of APP 5'UTR luciferase reporter, primary screen, SH-SY5Y cells | 1% of 190,000 active | activation, % at 2 µM | SH-SY5Y APP 5'UTR luciferase reporter, luminescence; zero percent = DMSO vehicle wells | AID 1276, 2008;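 active = activation above a set limit, based on mean plus 3 SD of controls, cut at about 140% in these data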
STAT3 inh-1: IL-6 driven STAT3 reporter inhibitors, primary screen, U3A cells, luciferase, luminescence, MLSCN library. IL-6 STAT3-luciferase reporter; host cell line lacks STAT1. inhibition, % at 5.5 µM. 0.89% of 190,000 active;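 active = inhibition above the mean inhibition across all screened compounds plus 3 SD, cut at about 44% in these data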;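 note: 0% = DMSO only wells and 100% = 100 µM nifuroxazide control wells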
STAT3 act: IL-6 driven STAT3 reporter potentiators, primary screen, U3A cells, luciferase, luminescence, MLSCN library; 0.91% of 190,000 active; activation (% of control), % at 5.6 µM; AID 871, 2007; IL-6 STAT3-luciferase reporter; 100% = signal with IL-6 EC80 alone;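 active = activation above the screen-wide mean of compound activation plus 3 SD, cut at about 130% in these data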;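 note: 0% = background luminescence of wells with medium and substrate only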
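Test system: Human STAT1-deficient U3A cells with stable STAT3-luciferase reporter | Also added: Interleukin-6, 33 ng/mL | Timing: Compound pre-incubation 1 h before IL-6, then 6 h stimulation at 37 °C | Technique: Luciferase reporter luminescence | Read-out: Percent of IL-6-only median luminescence | Benchmarks: IL-6-only wells as 100% reference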
NF-kB expr up: activators of NF-kB expression in neurons, primary screen, cell-based, HTS | human neuronal cells, NF-kB reporter expression; stronger effect = higher value | fold change at 12.5 µM | 1.6% of 190,000 active; in the data active = fold change above about 3.3
STAT1 act: STAT1 signaling activators, primary screen, cell-based, HTS, luciferase reporter; AID 932, 2007; NIH 3T3 STAT1-luciferase reporter, IFN-gamma, luminescence; 100% = IFN-gamma alone, no compound; activation (% of control), % at 5.5 µM; 2.6% of 200,000 active;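 active = activation above the screen-wide mean activation plus 3 SD, cut at about 130% in these data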;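 note: raw ratio to IFN-gamma control signal so 100% means no change and 0% no light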
STAT1 blocker: STAT1 signaling inhibitors, primary screen, cell-based, HTS, luciferase reporter; NIH 3T3 STAT1-luciferase reporter, IFN-gamma, luminescence; inhibition, % at 5.5 µM; 0.35% of 200,000 active; AID 920, 2007;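 active = inhibition above a set limit, the mean inhibition across all tested compounds plus 3 SD, cut at about 34% in these data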;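 note: 0% = IFN-gamma with DMSO and 100% = IFN-gamma with 300 µM nifuroxazide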
STAT3 inh-2: STAT3 reporter inhibitors, retest of hits, confirmation, U3A cells, luciferase, luminescence. IL-6 STAT3 luciferase reporter; cell line lacks STAT1. shares compounds with STAT3 inh-1. 45% of 1,200 active. AID 1265, 2008. inhibition, % at 5.7 µM;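 active = inhibition above the hit cutoff computed for the primary STAT3 screen, cut at about 44% in these data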;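 note: 0% = IL-6 plus DMSO and 100% = IL-6 plus nifuroxazide control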
NFkB inh STAT3ct: NF-kB reporter inhibitors in human cells, confirmation, counter-screen for STAT3 inhibitor project, cell-based, HEK293T, luciferase, TNF-alpha stimulus. shares compounds with STAT3 inh-1. TNF-alpha induced. inhibition, % at 5.7 µM. 36% of 1,200 active. AID 1308, 2008;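 active = inhibition above the mean of solvent-only control wells plus 3 SD, cutoff set per campaign, cut at about 13% in these data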;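 note: 0% = TNF-alpha with DMSO and 100% = TNF-alpha with MG high control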
STAT1 inh STAT3c: STAT1 reporter inhibitors, IFN-gamma induced, confirmation, counter-screen for STAT3 inhibitor project, cell-based, NIH 3T3, luciferase luminescence; shares compounds with STAT3 inh-1; NIH 3T3 STAT1-luciferase reporter; 27% of 1,200 active; inhibition, % at 5.7 µM;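 active = inhibition above the mean plus 3 SD of solvent-only control wells, limit set per screening run, cut at about 16% in these data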;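 note: 0% = DMSO with IFN-gamma and 100% = nifuroxazide control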
* hit, by the source's call. An excerpt weighted towards active compounds, which were near 4.9% of everything screened.

Results for Cn1c(=O)oc2cc(S(=O)(=O)N3CCCC(C(=O)N4CC=C(c5ccccc5)CC4)C3)ccc21 (stereo not drawn) ?
APP 5'UTR act: -10.0; STAT3 inh-1: 56.5*; STAT3 act: 57.6; NF-kB expr up: 0.55; STAT1 act: 79.1; STAT1 blocker: 23.1; STAT3 inh-2: 44.3*; NFkB inh STAT3ct: 6.5; STAT1 inh STAT3c: 11.8

How did COc1ccc(C(=O)Nc2c(Cl)cc(Cl)cc2C(=O)N2CCOCC2)cc1 do in these assays?
APP 5'UTR act: 8.1; STAT3 inh-1: 2.1; STAT3 act: 102.0; NF-kB expr up: 1.05; STAT1 act: 103.2; STAT1 blocker: -5.2

How did Cc1nc(NC(=O)CSc2nnc(N)s2)c(Cl)cc1Cl do in these assays?
APP 5'UTR act: 1.0; STAT3 inh-1: -2.6; STAT3 act: 103.3; NF-kB expr up: 1.3; STAT1 act: 104.4; STAT1 blocker: -7.4

What do the screens show for `CC1(C)CC(=O)C2=C(C1)OC1=C(C(=O)CC(C)(C)C1)C2c1ccc(O)c([N+](=O)[O-])c1`?
APP 5'UTR act: -7.0; STAT3 inh-1: 3.4; STAT3 act: 103.4; NF-kB expr up: 1.16; STAT1 act: 104.3; STAT1 blocker: -5.8

How did O=C(N/N=C/c1ccco1)C1CC1c1ccccc1 (stereo not drawn) do in these assays?
APP 5'UTR act: -1.8; STAT3 inh-1: -1.4; STAT3 act: 101.9; NF-kB expr up: 0.97; STAT1 act: 101.6; STAT1 blocker: -1.7

What do the screens show for `Cc1ccc(S(=O)(=O)NCc2ccncc2)cc1`?
APP 5'UTR act: -11.4; STAT3 inh-1: 67.5*; STAT3 act: 44.0; NF-kB expr up: 0.94; STAT1 act: 78.8; STAT1 blocker: 23.2; STAT3 inh-2: 37.7; NFkB inh STAT3ct: 20.8*; STAT1 inh STAT3c: 24.7*

What do the screens show for `C=CCN=C1NN=C(c2cc(C)n(CCOC)c2C)CS1`?
APP 5'UTR act: 1.9; STAT3 inh-1: 77.6*; STAT3 act: 35.5; NF-kB expr up: 0.2; STAT1 act: 77.7; STAT1 blocker: 25.1; STAT3 inh-2: 35.7; NFkB inh STAT3ct: -1.7; STAT1 inh STAT3c: -3.5

Results for CC1CCCC(NC(=O)COC(=O)Cc2ccsc2)C1C (stereo not drawn) ?
APP 5'UTR act: 3.1; STAT3 inh-1: 3.4; STAT3 act: 97.4; NF-kB expr up: 1.18; STAT1 act: 97.5; STAT1 blocker: 2.7

What do the screens show for `N=c1c2c(n(Cc3cccc(Cl)c3)c3c1CCC3)CCCC2`?
APP 5'UTR act: -0.5; STAT3 inh-1: 54.2*; STAT3 act: 55.8; NF-kB expr up: 0.61; STAT1 act: 70.0; STAT1 blocker: 32.4; STAT3 inh-2: 45.0*; NFkB inh STAT3ct: 4.0; STAT1 inh STAT3c: 24.7*

How did COc1ccccc1OCc1ccc(C(=O)N(C)C)o1 do in these assays?
APP 5'UTR act: 5.4; STAT3 inh-1: 11.2; STAT3 act: 94.0; NF-kB expr up: 1.96; STAT1 act: 107.1; STAT1 blocker: -7.8

What do the screens show for `CCC(=O)Nc1cc2nn(-c3ccc(C)cc3)nc2cc1C`?
APP 5'UTR act: 115.7; STAT3 inh-1: 82.1*; STAT3 act: 36.4; NF-kB expr up: 0.7; STAT1 act: 105.2; STAT1 blocker: -5.7; STAT3 inh-2: 51.3*; NFkB inh STAT3ct: 14.3*; STAT1 inh STAT3c: -106.7

Results for CCCCNS(=O)(=O)c1ccc(S(=O)(=O)NCc2ccncc2)cc1 ?
STAT3 inh-1: 53.5*; STAT3 act: 57.3; NF-kB expr up: 0.95; STAT1 act: 81.0; STAT1 blocker: 25.2; STAT3 inh-2: 35.0; NFkB inh STAT3ct: -2.7; STAT1 inh STAT3c: 19.0*

What do the screens show for `COc1ccc(-c2nc(CS(=O)CC(=O)NCc3ccco3)c(C)o2)cc1` (stereo not drawn)?
APP 5'UTR act: 14.1; STAT3 inh-1: 12.7; STAT3 act: 96.4; NF-kB expr up: 1.29; STAT1 act: 101.3; STAT1 blocker: -1.4

Results for Cc1ccc(SCc2nc(-c3ccccc3)no2)cc1 ?
APP 5'UTR act: 6.5; STAT3 inh-1: 6.1; STAT3 act: 97.1; NF-kB expr up: 1.39; STAT1 act: 100.5; STAT1 blocker: -0.6

What do the screens show for `CC(NC(N)=O)C(=O)Nc1ccc(Cl)c(S(=O)(=O)Nc2ccc(Br)cc2)c1` (stereo not drawn)?
APP 5'UTR act: -25.8; STAT3 inh-1: 13.0; STAT3 act: 93.0; NF-kB expr up: 1.01; STAT1 act: 90.7; STAT1 blocker: 11.5

How did N/C(Cc1ccccc1)=N\OC(=O)c1cccc2ccccc12 do in these assays?
APP 5'UTR act: 3.6; STAT3 inh-1: 25.6; STAT3 act: 79.7; NF-kB expr up: 0.75; STAT1 act: 103.1; STAT1 blocker: -3.9

How did Cc1cccc(Nc2cc(=O)[nH]c(=O)[nH]2)c1 do in these assays?
APP 5'UTR act: 4.8; STAT3 inh-1: -2.9; STAT3 act: 104.8; NF-kB expr up: 1.31; STAT1 act: 102.0; STAT1 blocker: -2.3

Results for CCCc1ccc(OCc2ccc(C(=O)NCc3cccnc3)o2)c(OC)c1 ?
APP 5'UTR act: 3.6; STAT3 inh-1: -3.5; STAT3 act: 105.9; NF-kB expr up: 1.59; STAT1 act: 99.3; STAT1 blocker: -0.4

Results for CCOC(=O)c1cccc(NC(=O)CSc2nc3cccnc3n2C)c1 ?
APP 5'UTR act: -0.7; STAT3 inh-1: 58.6*; STAT3 act: 55.2; NF-kB expr up: 0.58; STAT1 act: 87.3; STAT1 blocker: 14.0; STAT3 inh-2: 43.1; NFkB inh STAT3ct: 2.7; STAT1 inh STAT3c: 7.4

Results for CC(C)Cn1c(N)c(C(=O)COC(=O)CC23CC4CC(CC(C4)C2)C3)c(=O)n(C)c1=O ?
APP 5'UTR act: -9.9; STAT3 inh-1: 69.9*; STAT3 act: 41.3; NF-kB expr up: 0.64; STAT1 act: 78.9; STAT1 blocker: 23.0; STAT3 inh-2: 72.6*; NFkB inh STAT3ct: 23.7*; STAT1 inh STAT3c: 24.0*

How did CCCCOc1ccc(C(=O)Nc2cccc(C)n2)cc1 do in these assays?
APP 5'UTR act: 110.6; STAT3 inh-1: 48.5*; STAT3 act: 63.8; NF-kB expr up: 3.97*; STAT1 act: 112.0; STAT1 blocker: -13.2; STAT3 inh-2: 12.6; NFkB inh STAT3ct: -17.8; STAT1 inh STAT3c: -43.4

How did O=C(Nc1cccc(Cl)c1)Nc1ccnc(-c2cccnc2)n1 do in these assays?
APP 5'UTR act: -56.5; STAT3 inh-1: 54.9*; STAT3 act: 57.5; NF-kB expr up: 0.53; STAT1 act: 101.9; STAT1 blocker: -2.5; STAT3 inh-2: 64.6*; NFkB inh STAT3ct: -4.4; STAT1 inh STAT3c: 10.8
